The nature of data set [1]: Pharmacokinetics of BaP and RVT in plasma after oral gavage. In kind it is in vivo, Apc^Min/+ mice. The note with it: for half-life / Clearance (Cl) / Volume of distribution (Vd): plasma; for Clearance (Cl) / Volume of distribution (Vd): oral gavage, BaP 100 μg/kg bw, RVT 45 μg/kg bw, mean ± SE, n = 10.
Data set [2] has as its system GST. The data set is described as follows: Glutathione-S-transferase protein expression in colon and liver. It is filed as in vivo, Apc^Min/+ mice. The settings on record: for GST protein expression: colon, RVT and BaP administered separately, compared to no treatment group; for Glutathione-S-transferase protein expression: liver, in comparison to control mice. A digest of the protocol:
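Western blot of total colon and liver protein: 10% SDS–PAGE, transfer to PVDF, mouse anti-GST and rabbit anti-GAPDH antibodies, detection with IRDye680 anti-mouse and IRDye800 anti-rabbit secondaries. GST signal was normalized to GAPDH. […] Values are mean ± SE, n = 10.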

Another data set relates to GST mRNA. In words: GST mRNA expression. It is filed as in vivo, Apc^Min/+ mice. The settings on record: compared to the no treatment group.
The subject of data set [3] is GST. The data set is described as follows: GST activity in colon and liver. In kind it is in vivo, Apc^Min/+ mice. The note with it: liver; compared to BaP alone. A digest of the protocol: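 Colon and liver protein from Apc^Min/+ mice was assayed for GST activity with a commercial kit. […] Tissues were collected 60 days after exposure; n = 10 per group.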
For data set [4], the system named is DNA. In words: BaP-DNA adducts by 32P-postlabeling and TLC in colon and liver. In kind it is in vivo, Apc^Min/+ mice.
A short description of data set [5]: HPLC analysis of BaP organic and aqueous metabolites in plasma, colon and liver. In kind it is in vivo, Apc^Min/+ mice. The note with it: colon, RVT simultaneously or prior to BaP, compared to BaP alone.
Data set [6] concerns BaP-induced colon tumors. In words: BaP-induced colon tumors/adenomas. The note with it: RVT administration post BaP subchronic exposure; data not shown. In kind it is in vivo, Apc^Min/+ mice.
The subject of data set [7] is BaP-induced colon tumors. The note with it: orally administered RVT; mice exposed to BaP compared to BaP alone; cited from earlier work.
A further data set relates to CYP1B1 mRNA. The data set is described as follows: CYP1B1 mRNA expression. The note with it: liver. It is filed as in vivo, Apc^Min/+ mice.
Data set [8] has as its system DNA. In words: Oxidative DNA damage. It is filed as in vivo, Apc^Min/+ mice. The note with it: text: colon, Fig. 9B; RVT prior to and simultaneously with BaP; compared to BaP treatment only.

This is an account of results in article PMC6309585 (Investigational new drugs, 2018).

Each structure is given as a SMILES string.

As a reminder, the half-life is the time needed for the level to fall by half in the phase considered. Consider `c1ccc2c(c1)cc1ccc3cccc4ccc2c1c34` [BaP, Benzo(a)pyrene], for which, in data set [1] (male, ApcMin/+, mouse, in vivo, po), the “Elimination rate (Kd)” value is 0.17 ± 0.06 h. Moreover, the half-life in data set [1] (male, ApcMin/+, mouse, po) was 1.8 ± 0.018 h. In data set [1], the “Clearance (Cl)” value stood at 2.4 ± 0.24 mL/day/kg and the “Volume of distribution (Vd)” value stood at 0.00058 ± 4.5e-05 L/kg. Also, in the data set with GST [2], the GST protein expression result was “increased” and the Glutathione-S-transferase protein expression entry is listed as “significantly decreased”. Also, the “Decrease in GST mRNA expression” value with GST mRNA (colon) turned out to be 50%.
On to `Oc1ccc(C=Cc2cc(O)cc(O)c2)cc1` [RVT, 3,5,4′-trihydroxystilbene], for which, in the data set on GST [3], the GST activity entry is given as “no significant changes”. In addition, the “Stable BaP-DNA adduct concentrations” value in the data set with DNA [4] is recorded as “reduced”. In addition, in data set [5], the “BaP aqueous metabolite levels” value is recorded as “increases” and the “BaP organic metabolite concentrations” value is listed as “significantly decreased”. Also, the half-life in [1] (male, ApcMin/+, mouse, po) is 1 ± 0.011 h. For the same compound, in [1], the “Clearance (Cl)” value turned out to be 1.9 ± 0.14 mL/day/kg and the “Volume of distribution (Vd)” value was 0.00044 ± 5e-05 L/kg. The “Reversal of BaP-induced carcinogenic effects (tumor count and size)” value with BaP-induced colon tumors [6] is recorded as “failed to reverse”. Also, in the data set with GST [2], the GST protein expression result was “increased” and the Glutathione-S-transferase protein expression entry is “significantly decreased”. The “Incidence, size and number of adenomas formed in the colon” value in the data set on BaP-induced colon tumors [7] is recorded as “decrease”. Moreover, the “CYP1B1 mRNA expression” value in the data set with CYP1B1 mRNA is “feeble expression”. In the data set with GST mRNA (liver, RVT either simultaneously or prior to BaP treatment), the “GST mRNA expression” value was “increase”. In addition, the “Base pair damage (apurinic/apyrimidinic sites)” value in the data set on DNA [8] was “significant reduction”.
